An excerpt weighted towards active compounds, which were near 1.9% of everything screened.
M5 PAM – potentiates acetylcholine response at human M5 receptor. activation, % at 3 µM. 0.3% of 360,000 active. P08912. CHO-K1 hM5, Fluo-8 calcium, ACh EC20 PAM; 0% = ACh EC20, 100% = ACh EC100;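 active = activation above the run cutoff, the mean activation of all test compounds plus 3 SD, cut at about 18% in these data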
Target sequence (P08912 whole entry, looked up): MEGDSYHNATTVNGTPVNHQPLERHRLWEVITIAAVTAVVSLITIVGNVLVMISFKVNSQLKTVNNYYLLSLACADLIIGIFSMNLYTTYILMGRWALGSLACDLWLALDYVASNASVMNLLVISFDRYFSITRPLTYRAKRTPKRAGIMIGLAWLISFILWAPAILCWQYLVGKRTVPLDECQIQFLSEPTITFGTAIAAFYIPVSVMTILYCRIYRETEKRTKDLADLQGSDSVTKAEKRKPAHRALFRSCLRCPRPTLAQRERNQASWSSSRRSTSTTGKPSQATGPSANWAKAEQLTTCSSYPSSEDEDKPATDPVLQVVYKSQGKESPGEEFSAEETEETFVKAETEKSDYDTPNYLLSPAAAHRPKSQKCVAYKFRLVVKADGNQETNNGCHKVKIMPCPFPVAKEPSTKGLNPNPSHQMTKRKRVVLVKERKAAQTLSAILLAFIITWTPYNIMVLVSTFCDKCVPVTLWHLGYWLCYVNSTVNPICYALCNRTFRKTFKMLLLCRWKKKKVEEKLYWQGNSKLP
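Probe or stimulus: acetylcholine, EC20 level; Assay system: human M5 receptor in CHO-K1 cells; Schedule: compound preincubation 140 s before EC20 acetylcholine addition; Technique: intracellular calcium via Fluo-8 fluorescence; Dosing: single-point, 3 µM nominal; Read-out basis: percent activation from peak-over-basal fluorescence ratio, scaled EC20-to-EC100 acetylcholine; Repeats: one well per compound, no replicates.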
M5 ag – agonists of human muscarinic M5 receptor (CHRM5); P08912; CHO-K1 hM5 cells, Fluo-8 calcium fluorescence; 0% DMSO wells, 100% maximal acetylcholine response; activation, % at 3 µM; 0.19% of 360,000 active; AID 624037;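 active = activation above the run's mean over test compounds plus 3 SD, cut at about 23% in these data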;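 note: signal is peak over basal fluorescence ratio across the kinetic read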
CHRM4 antagonist – antagonists of human muscarinic M4 receptor (CHRM4). CHO-hM4 cells, ACh EC80, Fluo-8 calcium fluorescence. inhibition, % at 3 µM. 0.73% of 360,000 active. AID 624125;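 active = inhibition above its plate's cutoff, the mean inhibition of sample wells plus 3 SD, cut at about 27% in these data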;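 note: 0% = acetylcholine EC80 with DMSO and 100% = DMSO without agonist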
M4 ag – agonists of human muscarinic M4 receptor (CHRM4); CHO-K1 hM4/Gqi5, Fluo-8 calcium fluorescence; vehicle 0%, full acetylcholine response 100%; 0.14% of 360,000 active; P08173; activation, % at 3 µM;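 active = activation above the run mean over all test wells plus 3 SD, cut at about 32% in these data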;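 note: peak over basal fluorescence ratio per well then scaled between controls; 0% = DMSO wells and 100% = acetylcholine at EC100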
M4 PAM – positive allosteric modulators of human muscarinic M4 receptor | P08173 | CHO-K1 hM4/Gqi5, Fluo-8 calcium fluorescence, ACh EC20; 0% = ACh EC20, 100% = maximal ACh | activation, % at 3 µM | 0.4% of 360,000 active | AID 624126;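 active = activation above its plate's cutoff, the mean activation of sample wells plus 3 SD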
M5 antag – antagonists of human muscarinic M5 receptor (CHRM5) | P08912 | inhibition, % at 3 µM | CHO-hM5 cells, Fluo-8 calcium fluorescence, ACh EC80 | 0.59% of 360,000 active;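 active = inhibition above a per-plate cutoff, the mean of that plate's test compounds plus 3 SD, cut at about 27% in these data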;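 note: 0% = acetylcholine EC80 with DMSO and 100% = DMSO without agonist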
* marks the source's active call; other numbers are inactive results.

SMILES	M5 PAM	M5 ag	CHRM4 antagonist	M4 ag	M4 PAM	M5 antag
CCC(NC(=S)NCc1ccc(F)cc1)c1ccc(C(C)C)cc1 (stereo not given)	-11.9	-2.3	81.7*	9.2	-15.6	13.4
COCc1cn(CC(C)n2c(=O)c3ccccc3n2Cc2cc(C(C)C)no2)nn1 (stereo not given)	-2.7	-0.3	-7.8	10.2	8.2	6.5
COc1ccc(NC(=O)C2(C)CCN2CC2CCCCC2)cc1OC (stereo not given)	-4.2	-1.3	-1.2	0.6	-2.1	3.5
CCOC(=O)C1(C)CCCCCN1C(=O)/C=C/c1ccccc1 (stereo not given)	-5.5	-0.1	-4.0	-0.1	-3.7	7.4
O=C(NC1CCCCC1)C(c1ccccc1F)n1c(=O)c(-c2cc3ccccc3[nH]2)nc2ccccc21 (stereo not given)	8.3	1.2	16.0	0.0	4.6	-9.9
O=C(CCc1ccccc1)NC(NC(=S)Nc1cccc(Cl)c1)C(Cl)(Cl)Cl (stereo not given)	-14.1	5.8	6.6	12.3	-8.2	34.2*
c1sc2[n+](c1C13CC4CC(CC(C4)C1)C3)CCS2	-5.8	-8.7	34.3*	0.1	-12.3	-2.1
CC(C)[C@@H]1O[C@H](CCc2ccccc2)CC2=C1C(=O)OC(C)(C)O2	5.8	3.0	2.6	-2.2	-6.4	3.6
CN(C)CCNc1oc(COc2cccc(Cl)c2)nc1C#N	4.3	1.1	15.2	0.8	-4.3	-5.5
CCC1CCCCN1CCCNC(=O)Cn1ncc2c(C)n(Cc3ccccc3Cl)c(C)c2c1=O (stereo not given)	-7.3	-5.7	27.9*	0.0	-16.9	6.9
COc1ccc(C(=O)c2[nH]c(N)c(C(=O)NCCc3c[nH]c4ccccc34)c2-c2ccc(Br)cc2)cc1	2.1	6.2	-3.0	3.5	7.5	4.0
CC(=O)Nc1csc2ccccc12	3.5	-1.4	0.6	1.9	9.2	3.0
CNC(=S)N1CCN(c2cccc(OC)c2)CC1	6.7	-1.4	32.9*	2.3	17.4	-0.7
COc1cc(OC)c(/C=N/NC(=O)Cn2nc([N+](=O)[O-])cc2C)c(OC)c1	4.4	-0.1	-14.6	0.6	11.9*	-2.7
COc1ccc(NC2=CC(=O)CC(c3ccc(C)cc3)C2)c(OC)c1 (stereo not given)	5.0	-1.4	-1.9	1.2	23.4*	4.6
COc1ccc(CN(C)C(=O)c2ccc(NS(=O)(=O)c3ccc(F)cc3)cc2)c(OC)c1	-9.0	0.5	13.3	3.4	-9.0	2.9
Nc1ncnc2c1ncn2C1OCC(O)C1O (stereo not given)	-0.5	2.2	-11.0	1.9	10.3	-4.3
CCc1nc2ccc(C(=O)N3CCN(C(C)=O)CC3)cn2c1N(C)C(=O)c1cccc(OC)c1	2.3	0.3	-7.1	0.0	2.2	-0.5
COc1ccc(/C=N/Nc2nonc2N)cc1	-2.9	0.0	8.2	1.0	0.7	1.0
COc1ccccc1C(CNC(=O)c1cccc(S(=O)(=O)Nc2ccc(C)cc2)c1)N1CCCC1 (stereo not given)	-33.4	-10.4	19.0	2.2	-9.3	27.5*
O=C1C=CC(=Nc2ccc(F)cc2)O1	22.2*	-1.5	-20.9	1.9	9.3	-10.7
O=C(Nc1ccc(F)cc1)C(c1ccccc1OC(F)(F)F)N1CCN(c2cccc(C(F)(F)F)n2)CC1 (stereo not given)	-11.7	-1.4	-6.0	-0.3	-7.2	3.9
Cc1cccc(NC(=O)CSCc2nc3c(nnn3Cc3ccc(F)cc3)c(=O)[nH]2)c1C	2.9	0.1	-1.0	0.6	0.0	6.2
Cc1ccccc1N1CCN(CCN2C(=O)CC(=C3c4ccccc4-c4ccccc43)C2=O)CC1	5.8	1.7	-10.8	0.5	14.1	-3.8
COc1ccc(C(=O)/C=C2\Sc3ccccc3N2C)cc1	5.9	-3.8	-1.8	1.2	5.3	0.6

Screening results: PubChem BioAssay, The Scripps Research Institute Molecular Screening Center
